Source: ChEMBL document CHEMBL1144107, “Novel and known constituents from Buddleja species and their activity against leukocyte eicosanoid generation” (J Nat Prod, 1999)

Experiments:
[1] = target: T1, Polyunsaturated fatty acid 5-lipoxygenase (Rattus norvegicus) (UniProt P12527); assay: Inhibition of 5-lipoxygenase in Wistar rat peritoneal leukocytes at 50 ug/mL; type: cell-based
T1 sequence (whole entry): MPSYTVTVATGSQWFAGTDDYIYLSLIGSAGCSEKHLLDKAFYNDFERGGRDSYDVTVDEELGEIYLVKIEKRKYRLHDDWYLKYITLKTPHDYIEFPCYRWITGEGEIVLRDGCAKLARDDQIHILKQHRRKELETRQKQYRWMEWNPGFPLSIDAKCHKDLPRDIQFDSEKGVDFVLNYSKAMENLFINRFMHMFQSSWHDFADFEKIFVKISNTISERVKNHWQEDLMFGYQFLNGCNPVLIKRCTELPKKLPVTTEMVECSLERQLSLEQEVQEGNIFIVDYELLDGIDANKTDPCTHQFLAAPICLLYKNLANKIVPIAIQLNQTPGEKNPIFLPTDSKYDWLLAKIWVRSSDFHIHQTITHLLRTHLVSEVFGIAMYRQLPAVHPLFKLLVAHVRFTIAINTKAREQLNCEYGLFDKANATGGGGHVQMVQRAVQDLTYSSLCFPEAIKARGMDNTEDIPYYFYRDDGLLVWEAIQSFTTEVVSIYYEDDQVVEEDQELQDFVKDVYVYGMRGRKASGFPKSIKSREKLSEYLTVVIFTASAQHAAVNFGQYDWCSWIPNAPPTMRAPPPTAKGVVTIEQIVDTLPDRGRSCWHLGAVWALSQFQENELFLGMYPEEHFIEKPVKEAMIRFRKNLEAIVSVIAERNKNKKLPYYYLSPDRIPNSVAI
Method in brief: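 Leukocytes (~85% PMNs) were elicited in male Wistar rats (200-300 g) with ip 6% oyster glycogen and harvested 16-20 h later. Cells at 2.5 × 10^6/mL in complete HBSS were tested in triplicate, preincubated with the sample (in DMSO, or CHCl3 evaporated) for 10 min at 37 °C, then given A23187 for 10 min. Supernatant LTB4 was measured by RIA (3H-LTB4 tracer, rabbit antiserum, 18 h, 4 °C).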

[2] = Inhibition of cyclooxygenase in Wistar rat peritoneal leukocytes; type: cell-based
Method in brief: (§1)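 Peritoneal leukocytes (~85% PMNs) came from male Wistar rats (200-300 g) 16-20 h after ip 6% oyster glycogen and were used at 2.5 × 10^6 cells/mL in complete HBSS. The COX readout was supernatant TXB2 by radioimmunoassay (3H-TXB2 tracer, rabbit antiserum, 4 °C, 18 h).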

[3] = target: T2, Polyunsaturated fatty acid 5-lipoxygenase (Rattus norvegicus, UniProt P12527); assay: Inhibition of 5-lipoxygenase in Wistar rat peritoneal leukocytes; type: cell-based
T2 sequence (P12527 whole entry): T1 sequence (whole entry)
Method in brief: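 Male Wistar rat peritoneal leukocytes (~85% PMNs) elicited by ip 6% oyster glycogen, harvested 16-20 h later, and resuspended at 2.5 × 10^6 cells/mL in HBSS with 1.26 mM Ca2+ and 0.9 mM Mg2+. Triplicates were preincubated 10 min at 37 °C with the test agent, then stimulated 10 min with calcium ionophore A23187. Supernatant LTB4 was measured by radioimmunoassay using a 3H-LTB4 tracer and rabbit antiserum (4 °C, 18 h).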

[4] = species: Rattus norvegicus; assay: Inhibition of cyclooxygenase in Wistar rat peritoneal leukocytes at 50 ug/mL; type: cell-based; method in brief: as §1
[5] = Cell viability of Wistar rat peritoneal leukocytes by trypan blue exclusion method; type: cell-based, Leukocyte; conditions: read-out: Activity

| Structure (SMILES) | inhibition [1] | IC50 [2] | IC50 [3] | inhibition [4] | viability [5] |
| --- | --- | --- | --- | --- | --- |
| C=C1CC/C=C(\C)C(=O)C[C@@H]2[C@@H]1CC2(C)C [BUDDLEDIN C] | 16.4% | > 200 µM | > 200 µM | 9.5% | – |
| COc1ccc2c(c1)c(CC(=O)O)c(C)n2C(=O)c1ccc(Cl)cc1 | 0% | – | – | 100% | – |
| Cc1cc(-c2ccc(/N=N/c3c(S(=O)(=O)O)cc4cc(S(=O)(=O)O)cc(N)c4c3O)c(C)c2)ccc1/N=N/c1c(S(=O)(=O)O)cc2cc(S(=O)(=O)O)cc(N)c2c1O [TRYPAN BLUE] | – | – | – | – | 95% |
| C/C1=C\CC(C)(C)/C=C/C(=O)/C(C)=C/CC1 | 0% | – | – | 0% | – |
| C[C@@H]1O[C@@H](O[C@@H]2[C@@H](O)[C@H](OCCc3ccc(O)c(O)c3)O[C@H](CO[C@@H]3OC[C@H](O)[C@H](O)[C@H]3O)[C@H]2OC(=O)/C=C/c2ccc(O)c(O)c2)[C@H](O)[C@H](O)[C@H]1O | 0% | – | – | 0% | – |
| CCn1c(=O)ccc2cc(COc3cc(F)cc(C4(OC)CCOCC4)c3)ccc21 | 100% | – | – | 47.8% | – |
| CCC(OC)(c1cccc(OCc2ccc3ccccc3c2)c1)c1nccs1 (centres undefined) | 100% | – | – | 0% | – |
| C=C1CCC[C@H](C)C(=O)[C@H](OC(C)=O)[C@@H]2[C@@H]1CC2(C)C | 0% | – | – | 0% | – |
| C[C@@H]1O[C@@H](O[C@@H]2[C@@H](O)[C@H](OCCc3ccc(O)c(O)c3)O[C@H](CO)[C@H]2OC(=O)/C=C/c2ccc(O)c(O)c2)[C@H](O)[C@H](O)[C@H]1O | 0% | – | – | 0% | – |
| COC(CO[C@@H]1O[C@H](CO)[C@@H](OC(=O)/C=C/c2ccc(O)c(O)c2)[C@H](O[C@@H]2O[C@@H](C)[C@H](O)[C@@H](O)[C@H]2O)[C@H]1O)c1ccc(O)c(O)c1 (some centres undefined) | 0% | – | – | 0% | – |
| COc1ccc(-c2cc(=O)c3c(O)cc(O)cc3o2)cc1 [ACACETIN] | 77.6% | 77.5 µM | 123 µM | 69.5% | – |
| C[C@H]1O[C@H](O[C@@H]2[C@@H](O)[C@H](OCCc3ccc(O)c(O)c3)O[C@H](CO[C@H]3O[C@@H](CO)[C@H](O)[C@@H](O)[C@@H]3O)[C@H]2OC(=O)/C=C/c2ccc(O)c(O)c2)[C@@H](O)[C@@H](O)[C@@H]1O | 0% | – | – | 0% | – |
| C[C@H]1O[C@H](O[C@@H]2[C@@H](O)[C@H](OCCc3ccc(O)c(O)c3)O[C@H](CO[C@H]3OCC(O)(CO)[C@@H]3O)[C@H]2OC(=O)/C=C/c2ccc(O)c(O)c2)[C@@H](O)[C@@H](O)[C@@H]1O (some centres undefined) | 0% | – | – | 0% | – |
| C=C1CC/C=C(\C)C(=O)[C@H](OC(C)=O)[C@@H]2[C@@H]1CC2(C)C [BUDDLEDIN A] | 98% | 13.7 µM | 50.4 µM | 89.3% | – |
| CC(/C=C/C=C(\C)C(=O)O)=C\C=C\C=C(C)\C=C\C=C(/C)C(=O)O[C@H]1O[C@H](CO[C@@H]2O[C@H](CO)[C@@H](O)[C@H](O)[C@H]2O)[C@@H](O)[C@H](O)[C@H]1O [CROCETIN MONOGENTIBIOSYL ESTER] | 0% | 28.2 µM | – | 85.1% | – |
| C=C1CC/C=C(\C)C(=O)[C@H](O)[C@@H]2[C@@H]1CC2(C)C [BUDDLEDIN B] | 49.3% | > 200 µM | > 200 µM | 47.9% | – |
| O=C(O)c1ccc(OCCn2ccnc2)cc1 | 0% | – | – | 89.6% | – |
| O=C(/C=C/c1ccc(O)c(O)c1)O[C@H]1[C@H](O)[C@@H](O)[C@H](OCCc2ccc(O)c(O)c2)O[C@@H]1CO | 0% | – | – | 0% | – |
